These results are taken from ChEMBL document CHEMBL5647686, “B cell receptor-induced phosphorylation of Pyk2 and focal adhesion kinase involves integrins and the Rap GTPases and is required for B cell spreading” (J Biol Chem, 2009).

Series [1] has as its system A20. The series is described as follows: Inhibition of anti-IgG-induced B-cell spreading in mouse A20 cells plated on fibronectin assessed as reduction in number of A20 cells that developed an elongated and spread morphology at 2.5 uM for 1 to 4 hrs by immunofluorescence assay. The series is classed as functional, cell-based. Conditions: time 1-4 hrs. The gist of the method: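 A20 cells pretreated 45 min with DMSO or 2.5 μm inhibitor in RPMI 1640 with 2% FCS, plated at 37 °C on wells coated with 2.63 μg/cm² fibronectin (BSA-blocked), and stimulated with 10 μg/ml soluble anti-IgG for 1, 2 or 4 h. Phase-dark cells with elongated or irregular shape counted as spread. Percentage of adherent cells; >150 cells counted per experiment, three experiments; one-tailed paired t test.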

The target of series [2] is Protein-tyrosine kinase 2-beta (Mus musculus) (UniProt Q9QVP9). The series is described as follows: Inhibition of anti-Ig-induced tyrosine phosphorylation of Pyk2 in mouse A20 cells plated on collagen/fibronectin ECM at 0.15 to 5 uM incubated for 45 mins before being stimulated with anti-IgG for 20 mins by immunoblotting. Format: cell-based. Conditions: dose 0.15-5 µM, time 65.0 min. Background: A western blot detects proteins with antibodies after separation by electrophoresis.

In series [3] the test system is A20. In words: Inhibition of anti-Ig-induced tyrosine phosphorylation of FAK in mouse A20 cells plated on collagen/fibronectin ECM conditions at 0.15 to 5 uM incubated for 45 mins before being stimulated with anti-IgG for 20 mins by immunoblotting. Format: cell-based. Conditions: dose 0.15-5 µM, time 65.0 min.
In series [4] the target is Protein-tyrosine kinase 2-beta (Mus musculus) (UniProt Q9QVP9). The series is described as follows: Inhibition of […] tyrosine phosphorylation of Pyk2 in mouse A20 cells induced by clustering LFA-1 with plate-bound Abs at 2.5 to 5 uM incubated for 45 mins before being stimulated with anti-LFA-1 Abs for 30 mins by immunoblotting. Format: cell-based. The note with it: dose 2.5-5 µM, time 75.0 min. The gist of the method:
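A20 cells pretreated 45 min with inhibitor or DMSO were added for 30 min to wells coated with 2.63 μg/cm² anti-LFA-1 Abs. Lysates were cleared, and Pyk2 or FAK immunoprecipitates were blotted with 4G10 anti-Tyr(P).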

Series [5] relates to A20. The series is described as follows: Inhibition of anti-Ig-induced SRC dependent overall protein tyrosine phosphorylation in mouse A20 cells under suspension conditions at 0.15 to 5 uM incubated for 45 mins before being stimulated with anti-IgG for 20 mins by immunoblotting. Format: cell-based. Conditions: dose 0.15-5 µM, time 65.0 min. The gist of the method: (§1)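 A20 cells held in suspension in modified HEPES-buffered saline were treated with inhibitor at graded concentrations or DMSO for 45 min, then stimulated with 20 μg/ml anti-IgG for 20 min. Unstimulated controls were kept 45 min plus 20 min without stimulus. Cold lysis buffer was added, and lysates cleared. Pyk2 immunoprecipitates were blotted with 4G10 anti-Tyr(P) and reprobed for Pyk2. Whole lysates were blotted with 4G10 for total phosphotyrosine and for phospho-Erk.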

For series [6], the system named is A20. The series is described as follows: Inhibition of anti-Ig-induced tyrosine phosphorylation of ERK in mouse A20 cells under suspension conditions at 0.15 to 5 uM incubated for 45 mins before being stimulated with anti-IgG for 20 mins by immunoblotting. Format: cell-based. The note with it: dose 0.15-5 µM, time 65.0 min. The gist of the method:
as §1

For series [7], the target named is Tyrosine-protein kinase SYK (Mus musculus) (UniProt P48025). The series is described as follows: Inhibition of anti-Ig-induced SYK dependent overall protein tyrosine phosphorylation in mouse A20 cells under suspension conditions at 0.15 to 5 uM incubated for 45 mins before being stimulated with anti-IgG for 20 mins by immunoblotting. The series is classed as cell-based. The note with it: dose 0.15-5 µM, time 65.0 min. The gist of the method:
as §1

The subject of series [8] is A20. The series is described as follows: Inhibition of LFA-1 Ab-induced B-cell spreading in mouse A20 cells plated on anti-LFA-1 Ab coated plates at 2.5 uM for 1 to 3 hrs by immunofluorescence assay. The series is classed as functional, cell-based. The note with it: time 1-3 hrs. The gist of the method:
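A20 B lymphoma cells pretreated 45 min with DMSO or 2.5 μm inhibitor, then added to wells coated overnight at 4 °C with 2.63 μg/cm² rat anti-mouse LFA-1 mAb and blocked with 2% BSA/PBS. Incubated at 37 °C in RPMI 1640 with 2% FCS for 1 or 3 h. Cells scored as spread when phase dark, elongated or irregular with membrane processes. Percentage of adherent cells spread; mean ± S.E., >150 cells per experiment, three experiments; one-tailed paired t test vs DMSO.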

Series [9] in a line: Toxicity in mouse A20 cells by 7-amino-actinomycin D staining. Format: cell-based.
Series [10] deals with Protein-tyrosine kinase 2-beta (Mus musculus) (UniProt Q9QVP9). In words: Inhibition of anti-Ig-induced tyrosine phosphorylation of Pyk2 in mouse A20 cells at 0.15 to 5 uM incubated for 45 mins before being stimulated with anti-IgG for 20 mins by immunoblotting. Format: cell-based. Conditions: dose 0.15-5 µM, time 65.0 min. The gist of the method: as §1

Calls of active or inactive are those of the source. No cut-off for these calls is given here.

Protein-tyrosine kinase 2-beta (Mus musculus), sequence (Q9QVP9 whole entry, looked up): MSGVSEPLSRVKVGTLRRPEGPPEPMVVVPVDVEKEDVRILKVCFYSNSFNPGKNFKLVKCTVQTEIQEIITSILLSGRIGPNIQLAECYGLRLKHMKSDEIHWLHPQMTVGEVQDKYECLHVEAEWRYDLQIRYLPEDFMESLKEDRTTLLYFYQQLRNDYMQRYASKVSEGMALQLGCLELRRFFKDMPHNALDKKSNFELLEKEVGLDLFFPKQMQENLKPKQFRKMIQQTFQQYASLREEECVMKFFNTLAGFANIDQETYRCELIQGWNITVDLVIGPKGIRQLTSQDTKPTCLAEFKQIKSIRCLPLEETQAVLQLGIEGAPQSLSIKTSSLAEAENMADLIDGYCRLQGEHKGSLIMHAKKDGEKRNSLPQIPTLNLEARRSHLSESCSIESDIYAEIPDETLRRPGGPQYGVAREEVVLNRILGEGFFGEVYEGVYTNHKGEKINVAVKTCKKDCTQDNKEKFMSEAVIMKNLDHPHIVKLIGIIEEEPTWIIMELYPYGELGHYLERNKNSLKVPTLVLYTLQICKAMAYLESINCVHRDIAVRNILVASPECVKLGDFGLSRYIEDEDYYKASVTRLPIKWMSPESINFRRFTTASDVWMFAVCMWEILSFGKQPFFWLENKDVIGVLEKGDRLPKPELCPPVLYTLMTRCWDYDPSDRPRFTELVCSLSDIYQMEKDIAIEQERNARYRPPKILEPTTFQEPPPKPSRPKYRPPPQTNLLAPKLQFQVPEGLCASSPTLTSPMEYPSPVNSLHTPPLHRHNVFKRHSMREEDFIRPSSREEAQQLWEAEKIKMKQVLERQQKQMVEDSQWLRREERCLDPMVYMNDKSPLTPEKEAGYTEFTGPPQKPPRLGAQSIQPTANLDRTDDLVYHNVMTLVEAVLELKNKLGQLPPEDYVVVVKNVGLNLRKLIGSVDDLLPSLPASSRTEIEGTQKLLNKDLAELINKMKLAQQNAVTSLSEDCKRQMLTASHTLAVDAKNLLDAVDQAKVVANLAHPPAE
Tyrosine-protein kinase SYK (Mus musculus), sequence (P48025 whole entry, looked up): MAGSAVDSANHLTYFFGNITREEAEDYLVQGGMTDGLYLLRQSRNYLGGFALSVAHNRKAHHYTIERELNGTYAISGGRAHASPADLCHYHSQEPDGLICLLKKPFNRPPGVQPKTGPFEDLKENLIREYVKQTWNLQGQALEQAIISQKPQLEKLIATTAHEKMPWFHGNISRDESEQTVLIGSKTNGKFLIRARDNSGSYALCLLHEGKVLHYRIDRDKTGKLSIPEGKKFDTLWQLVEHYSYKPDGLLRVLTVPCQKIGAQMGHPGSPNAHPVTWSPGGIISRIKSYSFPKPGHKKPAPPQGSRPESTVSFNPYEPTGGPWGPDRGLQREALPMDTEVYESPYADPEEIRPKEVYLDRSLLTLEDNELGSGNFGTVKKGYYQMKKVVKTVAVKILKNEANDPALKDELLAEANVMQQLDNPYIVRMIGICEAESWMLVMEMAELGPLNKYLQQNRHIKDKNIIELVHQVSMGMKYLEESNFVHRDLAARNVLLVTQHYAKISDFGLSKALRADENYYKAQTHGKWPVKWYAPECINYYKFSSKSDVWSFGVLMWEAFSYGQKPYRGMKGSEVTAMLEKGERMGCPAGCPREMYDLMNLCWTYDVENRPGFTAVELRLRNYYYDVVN

For the compound `CN(c1ccccc1CNc1nc(Nc2ccc3c(c2)CC(=O)N3)ncc1C(F)(F)F)S(C)(=O)=O`, the inhibition result (with A20 [1]; in [2]; in the series on A20 [3]; in [4]; in the series on A20 [8]; in [10]) was “Active” throughout. The inhibition entry (with A20 [5]; with A20 [6]; in series [7]) was “inactive” throughout. In [9], the Activity result is listed as “Non-Toxic”.
